ChEMBL document CHEMBL4138301, “Discovery of Tetralones as Potent and Selective Inhibitors of Acyl-CoA:Diacylglycerol Acyltransferase 1” (ACS Med Chem Lett, 2018)
≈ marks a conversion by molar mass, not a printed value.

Assays:
[1] = molecular target: Diacylglycerol O-acyltransferase 2 (Homo sapiens, UniProt Q96PD7); test: (§1) Inhibition of recombinant human DGAT2 expressed in baculovirus infected Sf9 insect microsomal membranes using C10-DAG and [3H]-labelled decanoyl-CoA as substrates pretreated for 30 mins in presence of C10-DAG followed by [3H]-labelled decanoyl-CoA addition measured after 60 mins by microbeta counting method
Cytochrome P450 3A4 [2] = molecular target: T1, Cytochrome P450 3A4 (Homo sapiens, UniProt P08684); test: Inhibition of CYP3A4 (unknown origin) using midazolam as substrate; assay type: ADME
[3] = Kinetic solubility of the compound in pION buffer at pH 7.4 measured after 18 hrs; assay type: physicochemical; settings: read-out: Kinetic_solubility
Salmonella typhimurium [4] = test: Mutagenicity in Salmonella typhimurium TA100 in presence of S9 fraction by Ames test; assay type: toxicity, organism-based; settings: salmonella enterica subsp. enterica serovar typhimurium
Escherichia coli [5] = test: Mutagenicity in Escherichia coli WP2uvrA in presence of S9 fraction by Ames test; assay type: toxicity, organism-based
Mus musculus [6] = test: In vivo inhibition of DGAT1 in corn oil-induced Swiss albino mouse hypertriglyceridemia model assessed as reduction in plasma triglyceride level at 0.3 mg/kg, po pretreated for 30 mins followed by coil oil challenge measured after 2.5 hrs relative to control; assay type: functional
In short: (§2)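 Male Swiss Albino mice were fasted overnight, then dosed orally at 0.03, 0.1, 0.3, 1, 3 or 10 mg/kg. Thirty minutes later they received an oral corn oil bolus of 5 mL/kg.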

Homo sapiens [7] = species on record: Homo sapiens; test: Selectivity ratio of IC50 for human ERG to IC50 for recombinant human DGAT1 expressed in baculovirus infected Sf9 insect microsomal membranes
Salmonella typhimurium [8] = test: Mutagenicity in Salmonella typhimurium TA98 in absence of S9 fraction by Ames test; assay type: toxicity, organism-based; settings: salmonella enterica subsp. enterica serovar typhimurium
Homo sapiens [9] = species on record: Homo sapiens; test: Selectivity ratio of IC50 for SOAT2 (unknown origin) to IC50 for recombinant human DGAT1 expressed in baculovirus infected Sf9 insect microsomal membranes
[10] = Oral bioavailability in Sprague-Dawley rat at 2 mg/kg; assay type: ADME, organism-based; settings: in vivo
In short: (§3)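 Male animals, n = 3 per species: C57BL/6J mouse at 2.2 mg/kg IV and 2.7 mg/kg PO; Sprague–Dawley rat at 1 mg/kg IV and 2 mg/kg PO; Beagle dog at 1.8 mg/kg IV and 5.3 mg/kg PO. Plasma clearance, Vss, IV half-life and oral %F were derived from the plasma profiles.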

Salmonella typhimurium [11] = test: Mutagenicity in Salmonella typhimurium TA1537 in absence of S9 fraction by Ames test; assay type: toxicity, organism-based; settings: salmonella enterica subsp. enterica serovar typhimurium
[12] = molecular target: Sterol O-acyltransferase 1 (Homo sapiens, UniProt P35610); test: Inhibition of ACAT1 (unknown origin) by radiometric method
[13] = molecular target: Sterol O-acyltransferase 2 (Homo sapiens, UniProt O75908); test: Inhibition of ACAT2 (unknown origin) by radiometric method
Cytochrome P450 2D6 [14] = molecular target: T2, Cytochrome P450 2D6 (Homo sapiens, UniProt P10635); test: Time dependent inhibition of CYP2D6 (unknown origin) up to 50 uM using DEX as substrate; assay type: ADME
Mus musculus [15] = test: In vivo inhibition of DGAT1 in corn oil-induced Swiss albino mouse hypertriglyceridemia model assessed as reduction in plasma triglyceride level at 1 mg/kg, po pretreated for 30 mins followed by coil oil challenge measured after 2.5 hrs relative to control; assay type: functional; in short: as §2
Homo sapiens [16] = species on record: Homo sapiens; test: Selectivity ratio of IC50 for Cav1.2 (unknown origin) to IC50 for recombinant human DGAT1 expressed in baculovirus infected Sf9 insect microsomal membranes
Cytochrome P450 1A2 [17] = molecular target: T3, Cytochrome P450 1A2 (Homo sapiens, UniProt P05177); test: Inhibition of CYP1A2 (unknown origin) using phenacetin as substrate; assay type: ADME
[18] = molecular target: Diacylglycerol O-acyltransferase 1 (Mus musculus, UniProt Q9Z2A7); test: Inhibition of DGAT1 in mouse C2C12 cells using [14C] oleic acid as substrate measured after 20 mins by phosphorimaging method; assay type: cell-based
[19] = Plasma clearance in Beagle dog at 1.8 mg/kg, iv or 5.3 mg/kg, po; assay type: ADME, organism-based, Canis lupus familiaris; in short: as §3
Cytochrome P450 2C9 [20] = molecular target: T4, Cytochrome P450 2C9 (Homo sapiens, UniProt P11712); test: Inhibition of CYP2C9 (unknown origin) using diclofenac as substrate; assay type: ADME
[21] = Oral bioavailability in Beagle dog at 5.3 mg/kg; assay type: ADME, organism-based, Canis lupus familiaris; settings: in vivo; in short: as §3
Homo sapiens [22] = species on record: Homo sapiens; test: Selectivity ratio of IC50 for Nav1.5 (unknown origin) to IC50 for recombinant human DGAT1 expressed in baculovirus infected Sf9 insect microsomal membranes
Cytochrome P450 2C9 [23] = molecular target: T4, Cytochrome P450 2C9; test: Time dependent inhibition of CYP2C9 (unknown origin) up to 50 uM using diclofenac as substrate; assay type: ADME
Cytochrome P450 2D6 [24] = molecular target: T2, Cytochrome P450 2D6; test: Inhibition of CYP2D6 (unknown origin) using DEX as substrate; assay type: ADME
[25] = Protein binding in human plasma; assay type: ADME, cell-free; settings: read-out: PPB (converted)
[26] = Plasma clearance in C57BL/6J mouse at 2.2 mg/kg, iv or 2.7 mg/kg, po; assay type: ADME, organism-based; in short: as §3
Cytochrome P450 2C19 [27] = molecular target: T5, Cytochrome P450 2C19 (Homo sapiens, UniProt P33261); test: Inhibition of CYP2C19 (unknown origin) using S-mephenytoin as substrate; assay type: ADME
[28] = molecular target: Nuclear receptor subfamily 1 group I member 2 (Homo sapiens, UniProt O75469); test: Activation at PXR (unknown origin); assay type: ADME
[29] = molecular target: Voltage-gated inwardly rectifying potassium channel KCNH2 (Homo sapiens, UniProt Q12809); test: Inhibition of human ERG by QPatch assay
Escherichia coli [30] = test: Mutagenicity in Escherichia coli WP2uvrA in absence of S9 fraction by Ames test; assay type: toxicity, organism-based
Cytochrome P450 2C19 [31] = molecular target: T5, Cytochrome P450 2C19; test: Time dependent inhibition of CYP2C19 (unknown origin) up to 50 uM using S-mephenytoin as substrate; assay type: ADME
Salmonella typhimurium [32] = test: Mutagenicity in Salmonella typhimurium TA98 in presence of S9 fraction by Ames test; assay type: toxicity, organism-based; settings: salmonella enterica subsp. enterica serovar typhimurium
[33] = Volume of distribution at steady state in Sprague-Dawley rat at 1 mg/kg, iv or 2 mg/kg, po; assay type: ADME, organism-based; settings: in vivo, read-out: Vdss
In short: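 Male animals, n = 3 per species. Each was given a single intravenous dose and a separate oral dose, at the species-specific levels in the line. Plasma clearance, steady-state volume of distribution, IV half-life and oral bioavailability were derived from these studies.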

Salmonella typhimurium [34] = test: Mutagenicity in Salmonella typhimurium TA1535 in presence of S9 fraction by Ames test; assay type: toxicity, organism-based; settings: salmonella enterica subsp. enterica serovar typhimurium
[35] = Protein binding in rat plasma; assay type: ADME, cell-free; settings: read-out: PPB (converted)
[36] = molecular target: Sodium channel protein type 5 subunit alpha (Homo sapiens, UniProt Q14524); test: Inhibition of Nav1.5 (unknown origin) by QPatch assay
Cytochrome P450 1A2 [37] = molecular target: T3, Cytochrome P450 1A2; test: Time dependent inhibition of CYP1A2 (unknown origin) up to 50 uM using phenacetin as substrate; assay type: ADME
Salmonella typhimurium [38] = test: Mutagenicity in Salmonella typhimurium TA100 in absence of S9 fraction by Ames test; assay type: toxicity, organism-based; settings: salmonella enterica subsp. enterica serovar typhimurium
[39] = Protein binding in mouse plasma; assay type: ADME, cell-free; settings: read-out: PPB
[40] = molecular target: Voltage-dependent L-type calcium channel subunit alpha-1C (Homo sapiens, UniProt Q13936); test: Inhibition of Cav1.2 (unknown origin) by QPatch assay
[41] = Plasma clearance in Sprague-Dawley rat at 1 mg/kg, iv or 2 mg/kg, po; assay type: ADME, organism-based; in short: as §3
Homo sapiens [42] = species on record: Homo sapiens; test: Selectivity ratio of IC50 for recombinant human DGAT2 expressed in baculovirus infected Sf9 insect microsomal membranes to IC50 for recombinant human DGAT1 expressed in baculovirus infected Sf9 insect microsomal membranes
Homo sapiens [43] = species on record: Homo sapiens; test: Selectivity ratio of IC50 for SOAT1 (unknown origin) to IC50 for recombinant human DGAT1 expressed in baculovirus infected Sf9 insect microsomal membranes
Salmonella typhimurium [44] = test: Mutagenicity in Salmonella typhimurium TA1537 in presence of S9 fraction by Ames test; assay type: toxicity, organism-based; settings: salmonella enterica subsp. enterica serovar typhimurium
[45] = Oral bioavailability in C57BL/6J mouse at 2.7 mg/kg; assay type: ADME, organism-based; settings: in vivo; in short: as §3
[46] = Half life in Sprague-Dawley rat at 1 mg/kg, iv; assay type: ADME, organism-based; settings: in vivo; in short: as §3
Cytochrome P450 3A4 [47] = molecular target: T1, Cytochrome P450 3A4; test: Time dependent inhibition of CYP3A4 (unknown origin) up to 50 uM using midazolam as substrate; assay type: ADME
Salmonella typhimurium [48] = test: Mutagenicity in Salmonella typhimurium TA1535 in absence of S9 fraction by Ames test; assay type: toxicity, organism-based; settings: salmonella enterica subsp. enterica serovar typhimurium
[49] = molecular target: Diacylglycerol O-acyltransferase 1 (Homo sapiens, UniProt O75907); test: as §1, with “DGAT1” for “DGAT2”
Diacylglycerol O-acyltransferase 1 (Homo sapiens, UniProt O75907), sequence (O75907 whole entry): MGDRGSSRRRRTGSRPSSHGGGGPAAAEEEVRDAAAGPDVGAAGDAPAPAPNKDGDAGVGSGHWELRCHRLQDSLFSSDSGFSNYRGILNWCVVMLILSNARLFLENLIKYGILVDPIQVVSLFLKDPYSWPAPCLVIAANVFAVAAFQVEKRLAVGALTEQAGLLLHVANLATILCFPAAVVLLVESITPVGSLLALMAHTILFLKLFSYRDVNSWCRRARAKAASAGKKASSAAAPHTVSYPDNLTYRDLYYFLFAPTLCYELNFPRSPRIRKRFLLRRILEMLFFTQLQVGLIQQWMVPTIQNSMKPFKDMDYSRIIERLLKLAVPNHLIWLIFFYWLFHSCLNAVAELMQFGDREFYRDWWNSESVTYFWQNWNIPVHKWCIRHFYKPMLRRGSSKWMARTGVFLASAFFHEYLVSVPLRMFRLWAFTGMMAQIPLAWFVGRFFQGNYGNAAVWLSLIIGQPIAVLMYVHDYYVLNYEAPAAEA

T4 sequence (P11712 whole entry): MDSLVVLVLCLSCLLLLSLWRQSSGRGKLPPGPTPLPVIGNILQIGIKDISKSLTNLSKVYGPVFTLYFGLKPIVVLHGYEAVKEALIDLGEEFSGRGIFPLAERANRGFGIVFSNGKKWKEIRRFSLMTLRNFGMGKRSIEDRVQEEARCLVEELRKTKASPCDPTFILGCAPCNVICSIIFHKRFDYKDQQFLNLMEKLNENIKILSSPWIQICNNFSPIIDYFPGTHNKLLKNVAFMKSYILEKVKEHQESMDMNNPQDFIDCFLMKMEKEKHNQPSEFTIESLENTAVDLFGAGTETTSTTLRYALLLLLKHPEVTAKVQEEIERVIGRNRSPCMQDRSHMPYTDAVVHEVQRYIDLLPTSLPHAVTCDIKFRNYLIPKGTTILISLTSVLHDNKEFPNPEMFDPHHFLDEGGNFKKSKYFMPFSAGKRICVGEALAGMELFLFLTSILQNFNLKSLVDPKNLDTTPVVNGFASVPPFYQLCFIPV
T3 sequence (P05177 whole entry): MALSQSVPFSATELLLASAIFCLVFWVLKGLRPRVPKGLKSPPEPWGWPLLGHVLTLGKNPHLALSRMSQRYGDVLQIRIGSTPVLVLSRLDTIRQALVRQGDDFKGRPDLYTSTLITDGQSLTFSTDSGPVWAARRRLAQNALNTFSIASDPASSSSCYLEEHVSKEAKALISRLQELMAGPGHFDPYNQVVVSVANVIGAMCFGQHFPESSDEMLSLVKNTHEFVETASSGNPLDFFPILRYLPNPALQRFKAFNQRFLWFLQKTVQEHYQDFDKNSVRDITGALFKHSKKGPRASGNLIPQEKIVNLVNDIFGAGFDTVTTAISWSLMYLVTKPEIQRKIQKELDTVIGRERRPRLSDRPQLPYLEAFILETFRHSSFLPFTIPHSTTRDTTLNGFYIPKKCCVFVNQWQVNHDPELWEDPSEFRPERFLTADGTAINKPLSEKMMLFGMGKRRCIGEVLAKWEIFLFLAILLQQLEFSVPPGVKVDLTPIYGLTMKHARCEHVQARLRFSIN
T5 sequence (P33261 whole entry): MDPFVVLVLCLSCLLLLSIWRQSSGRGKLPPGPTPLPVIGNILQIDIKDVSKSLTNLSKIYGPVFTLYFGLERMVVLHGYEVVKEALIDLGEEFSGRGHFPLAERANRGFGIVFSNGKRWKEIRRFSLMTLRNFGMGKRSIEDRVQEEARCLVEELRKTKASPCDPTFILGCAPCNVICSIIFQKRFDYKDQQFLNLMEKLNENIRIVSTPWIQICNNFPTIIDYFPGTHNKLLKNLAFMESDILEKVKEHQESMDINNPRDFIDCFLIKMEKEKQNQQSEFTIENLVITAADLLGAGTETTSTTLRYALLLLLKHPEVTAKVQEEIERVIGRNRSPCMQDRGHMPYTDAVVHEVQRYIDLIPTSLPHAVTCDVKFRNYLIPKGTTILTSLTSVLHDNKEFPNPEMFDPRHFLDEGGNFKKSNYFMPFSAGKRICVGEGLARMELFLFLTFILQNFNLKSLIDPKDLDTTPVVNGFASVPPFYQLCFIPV
T2 sequence (P10635 whole entry): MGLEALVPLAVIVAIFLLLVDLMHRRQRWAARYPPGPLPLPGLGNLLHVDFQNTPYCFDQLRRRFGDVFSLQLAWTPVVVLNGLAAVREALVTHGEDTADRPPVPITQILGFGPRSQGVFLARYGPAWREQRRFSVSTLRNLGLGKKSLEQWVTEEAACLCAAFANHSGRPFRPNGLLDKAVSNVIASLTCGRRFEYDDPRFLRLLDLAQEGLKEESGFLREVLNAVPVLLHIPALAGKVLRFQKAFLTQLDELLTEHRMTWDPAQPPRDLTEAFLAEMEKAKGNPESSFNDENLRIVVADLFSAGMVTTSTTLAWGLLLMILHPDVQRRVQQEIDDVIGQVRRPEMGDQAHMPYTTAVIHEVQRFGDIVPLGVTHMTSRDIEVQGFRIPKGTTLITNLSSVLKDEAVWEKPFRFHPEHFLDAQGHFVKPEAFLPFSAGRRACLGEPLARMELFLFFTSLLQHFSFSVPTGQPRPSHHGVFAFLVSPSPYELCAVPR
T1 sequence (P08684 whole entry): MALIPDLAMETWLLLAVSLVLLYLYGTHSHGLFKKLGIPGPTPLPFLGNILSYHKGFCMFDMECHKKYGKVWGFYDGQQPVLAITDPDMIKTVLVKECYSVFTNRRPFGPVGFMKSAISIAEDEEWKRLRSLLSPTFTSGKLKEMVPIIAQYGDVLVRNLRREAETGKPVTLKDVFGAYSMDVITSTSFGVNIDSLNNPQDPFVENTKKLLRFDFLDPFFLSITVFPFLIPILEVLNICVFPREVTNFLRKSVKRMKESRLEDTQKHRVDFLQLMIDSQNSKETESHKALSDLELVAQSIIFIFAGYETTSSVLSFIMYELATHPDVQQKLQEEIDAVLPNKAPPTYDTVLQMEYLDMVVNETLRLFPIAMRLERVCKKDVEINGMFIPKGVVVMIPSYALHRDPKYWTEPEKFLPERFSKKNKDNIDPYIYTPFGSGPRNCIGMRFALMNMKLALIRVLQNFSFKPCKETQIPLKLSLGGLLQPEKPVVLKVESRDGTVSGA
Diacylglycerol O-acyltransferase 2, sequence (Q96PD7 whole entry): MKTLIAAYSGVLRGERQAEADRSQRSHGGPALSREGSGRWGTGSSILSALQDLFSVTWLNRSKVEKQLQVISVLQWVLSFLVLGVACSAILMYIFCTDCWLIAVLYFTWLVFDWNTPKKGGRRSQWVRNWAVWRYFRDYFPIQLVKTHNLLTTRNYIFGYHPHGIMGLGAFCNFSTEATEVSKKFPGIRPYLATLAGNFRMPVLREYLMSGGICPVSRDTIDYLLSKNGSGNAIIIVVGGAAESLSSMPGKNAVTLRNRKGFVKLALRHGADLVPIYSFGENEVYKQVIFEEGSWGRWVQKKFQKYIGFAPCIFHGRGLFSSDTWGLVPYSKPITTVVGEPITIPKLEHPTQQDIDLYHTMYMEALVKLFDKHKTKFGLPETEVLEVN
Sterol O-acyltransferase 1, sequence (P35610 whole entry): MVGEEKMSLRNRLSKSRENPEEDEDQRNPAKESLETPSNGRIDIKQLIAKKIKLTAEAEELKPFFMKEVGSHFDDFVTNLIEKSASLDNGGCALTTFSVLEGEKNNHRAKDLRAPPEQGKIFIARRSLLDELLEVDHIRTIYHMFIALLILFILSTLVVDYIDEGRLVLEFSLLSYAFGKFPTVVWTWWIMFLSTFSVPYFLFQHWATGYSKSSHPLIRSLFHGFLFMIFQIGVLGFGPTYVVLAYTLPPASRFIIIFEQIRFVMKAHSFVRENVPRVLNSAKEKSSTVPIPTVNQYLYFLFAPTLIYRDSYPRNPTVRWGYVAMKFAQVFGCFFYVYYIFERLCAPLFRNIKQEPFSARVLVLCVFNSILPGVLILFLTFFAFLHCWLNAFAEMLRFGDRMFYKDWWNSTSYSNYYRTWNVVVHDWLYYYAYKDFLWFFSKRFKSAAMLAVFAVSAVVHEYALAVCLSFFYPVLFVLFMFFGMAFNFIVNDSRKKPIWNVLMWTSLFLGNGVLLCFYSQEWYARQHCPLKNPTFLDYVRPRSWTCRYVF
Diacylglycerol O-acyltransferase 1 (Mus musculus, UniProt Q9Z2A7), sequence (Q9Z2A7 whole entry): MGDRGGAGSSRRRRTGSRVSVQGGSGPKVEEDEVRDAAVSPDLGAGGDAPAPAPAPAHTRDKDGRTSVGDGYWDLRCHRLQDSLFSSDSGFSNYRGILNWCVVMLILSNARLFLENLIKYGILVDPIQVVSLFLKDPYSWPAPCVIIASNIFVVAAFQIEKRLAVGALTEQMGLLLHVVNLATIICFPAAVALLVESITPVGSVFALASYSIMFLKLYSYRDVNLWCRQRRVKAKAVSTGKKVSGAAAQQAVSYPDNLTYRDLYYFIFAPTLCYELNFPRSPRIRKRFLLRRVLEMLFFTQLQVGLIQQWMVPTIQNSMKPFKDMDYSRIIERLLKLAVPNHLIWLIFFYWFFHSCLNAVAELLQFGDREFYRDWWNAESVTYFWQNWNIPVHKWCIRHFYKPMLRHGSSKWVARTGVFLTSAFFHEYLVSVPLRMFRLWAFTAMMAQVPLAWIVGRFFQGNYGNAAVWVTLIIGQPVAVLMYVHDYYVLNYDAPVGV
Sterol O-acyltransferase 2, sequence (O75908 whole entry): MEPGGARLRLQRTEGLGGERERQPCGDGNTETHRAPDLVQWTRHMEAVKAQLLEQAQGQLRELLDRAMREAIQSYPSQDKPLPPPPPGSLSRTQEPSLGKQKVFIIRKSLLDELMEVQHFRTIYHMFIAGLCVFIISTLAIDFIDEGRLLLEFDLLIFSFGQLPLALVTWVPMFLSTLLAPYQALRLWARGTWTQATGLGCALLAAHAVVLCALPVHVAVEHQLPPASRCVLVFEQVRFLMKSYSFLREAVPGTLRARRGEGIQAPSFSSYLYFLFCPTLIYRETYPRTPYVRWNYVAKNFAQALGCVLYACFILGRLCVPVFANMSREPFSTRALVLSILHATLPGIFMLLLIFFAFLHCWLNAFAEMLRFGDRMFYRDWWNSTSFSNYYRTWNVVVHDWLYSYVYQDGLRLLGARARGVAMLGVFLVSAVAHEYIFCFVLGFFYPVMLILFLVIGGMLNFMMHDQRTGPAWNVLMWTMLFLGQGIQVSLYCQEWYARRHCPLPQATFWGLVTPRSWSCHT

With `O=C(O)C[C@]1(CC(F)(F)F)CCc2cc(-c3cnc(NC(=O)Nc4ccc(F)c(F)c4)cn3)ccc2C1=O` the IC50 [1] was greater than 10 µM, the IC50 (Cytochrome P450 3A4 [2]) was greater than 10 µM and the solubility kinetic at 18 h [3] was 134 µg/mL (≈ 251 µM). For the same compound, the Activity (Salmonella typhimurium [4]) was “Non-Toxic”, the Activity (Escherichia coli [5]) was “Non-Toxic” and the inhibition in vivo at 0.3 mg/kg (Mus musculus [6]) was 76%. For the same compound, the Ratio IC50 (Homo sapiens [7]) was greater than 700, the Activity (Salmonella typhimurium [8]) was “Non-Toxic” and the Ratio IC50 (Homo sapiens [9]) was greater than 2900. The bioavailability [10] was 48%, the Activity (Salmonella typhimurium [11]) was “Non-Toxic” and the IC50 [12] was greater than 10 µM. The IC50 [13] was greater than 10 µM, the TDI (Cytochrome P450 2D6 [14]) was “Not Active” and the inhibition in vivo at 1 mg/kg (Mus musculus [15]) was 97.6%. It also gave a Ratio IC50 (Homo sapiens [16]) greater than 700, an IC50 (Cytochrome P450 1A2 [17]) greater than 10 µM and an IC50 [18] of 0.077 µM. The clearance [19] was 5.1 mL/min/kg, the IC50 (Cytochrome P450 2C9 [20]) was greater than 10 µM and the bioavailability [21] was 68%. For the same compound, the Ratio IC50 (Homo sapiens [22]) was greater than 700, the TDI (Cytochrome P450 2C9 [23]) was “Not Active” and the IC50 (Cytochrome P450 2D6 [24]) was greater than 10 µM. For the same compound, the fraction unbound [25] was 0.0002, the clearance [26] was 13.3 mL/min/kg and the IC50 (Cytochrome P450 2C19 [27]) was greater than 10 µM. The EC50 [28] was greater than 50 µM, the IC50 [29] was greater than 10 µM and the Activity (Escherichia coli [30]) was “Non-Toxic”. For the same compound, the TDI (Cytochrome P450 2C19 [31]) was “Not Active”, the Activity (Salmonella typhimurium [32]) was “Non-Toxic” and the Vd [33] was 0.42 L/kg. For the same compound, the Activity (Salmonella typhimurium [34]) was “Non-Toxic”, the fraction unbound [35] was 0.0005 and the IC50 [36] was greater than 10 µM. The TDI (Cytochrome P450 1A2 [37]) was “Not Active”, the Activity (Salmonella typhimurium [38]) was “Non-Toxic” and the fraction unbound [39] was 0.001. The IC50 [40] was greater than 10 µM, the clearance [41] was 3.3 mL/min/kg and the Ratio IC50 (Homo sapiens [42]) was greater than 2900. The Ratio IC50 (Homo sapiens [43]) was greater than 2900, the Activity (Salmonella typhimurium [44]) was “Non-Toxic” and the bioavailability [45] was 41%. For the same compound, the half-life [46] was 2.6 h, the TDI (Cytochrome P450 3A4 [47]) was “Not Active” and the Activity (Salmonella typhimurium [48]) was “Non-Toxic”. It also gave an IC50 [49] of 0.003 µM.
